NCF1 inh – p47phox (human) inhibition; P14598; p47phox/p22phox peptide binding, fluorescence polarization, 2 h; inhibition, % at 24.7 µM; actives 0.53% (n = 220,000);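 active = inhibition above about 30%, limit read from the data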;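 note: 0% = p47phox with labelled peptide and 100% = labelled peptide alone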
Target sequence (P14598 whole entry, looked up): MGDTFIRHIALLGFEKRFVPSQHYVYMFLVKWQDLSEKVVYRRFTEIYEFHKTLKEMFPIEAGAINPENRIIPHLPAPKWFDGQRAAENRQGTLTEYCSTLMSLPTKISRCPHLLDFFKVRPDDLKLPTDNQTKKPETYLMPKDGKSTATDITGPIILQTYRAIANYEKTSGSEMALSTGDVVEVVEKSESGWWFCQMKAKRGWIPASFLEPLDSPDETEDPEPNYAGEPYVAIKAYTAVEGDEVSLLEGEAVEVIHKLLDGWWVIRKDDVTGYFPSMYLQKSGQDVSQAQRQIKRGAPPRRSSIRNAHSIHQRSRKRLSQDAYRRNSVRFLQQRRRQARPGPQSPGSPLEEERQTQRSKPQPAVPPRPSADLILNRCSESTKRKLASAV
Tb hexokinase – T. brucei hexokinase 1 inhibition; actives 0.11% (n = 220,000); recombinant TbHK1, G6PDH-coupled NADH A340; inhibition, % at 10 µM;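 active = inhibition of 50% or more in the single-dose primary screen; inactive = inhibition below 50%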
BB579 growth dn – yeast BB579 growth reduction in restrictive medium; S. cerevisiae BB579 growth, OD615, 48 h; inhibition, % at 10 µM; actives 0.51% (n = 140,000);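 active = inhibition above a set limit, 3 SD over the mean compound inhibition, cut at about 44% in these data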
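Test system: Saccharomyces cerevisiae DeaD strain BB579, replicative lifespan model yeast | Buffer or medium: Restrictive CSMM-D medium | Doses: One dose, 10 µM compound with 0.25% DMSO | Incubation: 48 h exposure, 30 °C | Detection: Culture absorbance at 615 nm | Control set: Amphotericin B at 10 µg/mL as positive control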
SDO1 yeast rescue – restores growth of sdo1-depleted yeast | S. cerevisiae sdo1-depleted JHY4D growth rescue, OD600 30 h; active compounds read high; pdr5 snq2 efflux-pump mutant strain | z-score at 10 µM | actives 0.21% (n = 140,000);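 active = z-score above 3 at both the 24 hr and the 30 hr optical density reads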;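 note: z-score against mean and SD of all compound wells on the same plate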
Yeast life ext – yeast lifespan extension; S. cerevisiae growth with nicotinamide, OD615; deaD strain in restrictive glucose medium; inhibition of the nicotinamide effect, % at 10 µM; actives 0.68% (n = 130,000);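 active = inhibition above a set limit, placed 3 SD over the median of all compounds, cut at about 26% in these data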;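 note: 0% = nicotinamide-treated wells and 100% = cells grown without nicotinamide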
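assay system = DeaD-strain S. cerevisiae | measured by = absorbance at 615 nm | probe or stimulus = nicotinamide 1.5 mM | buffer or medium = CSMM-D glucose medium, restrictive | times = 48 h at 30 °C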
RBBP9 inhibitor – human RBBP9 hydrolase inhibition; O75884; recombinant RBBP9, FP-Rh probe fluorescence polarization; inhibition, % at 7.94 µM; actives 0.2% (n = 220,000); AID 1515;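 active = inhibition above the campaign mean of all tested compounds plus 3 SD, cut at about 14% in these data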;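 note: plate controls were DMSO wells with RBBP9 for no effect and wells lacking RBBP9 protein for full effect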
Target sequence (O75884 whole entry, looked up): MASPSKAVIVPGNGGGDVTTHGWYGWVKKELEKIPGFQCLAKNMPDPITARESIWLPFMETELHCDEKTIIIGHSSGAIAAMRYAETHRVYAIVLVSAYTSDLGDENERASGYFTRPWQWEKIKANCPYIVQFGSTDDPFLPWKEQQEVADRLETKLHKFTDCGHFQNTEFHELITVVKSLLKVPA
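System: RBBP9 protein / Quantity: 2.5 µM RBBP9 dispensing solution, before mixing / Also added: Serine-hydrolase probe FP-Rh, 375 nM pre-mixing / Dosing: 7.94 µM single dose, 0.794% DMSO / Timing: enzyme-compound preincubation 30 min, then probe labeling 45 min, 25 °C / Signal: FP readout at 525/598 nm / Controls: DMSO-treated enzyme wells and wells lacking RBBP9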
* marks the source's active call; other numbers are inactive results; / = no result given; ! = not confirmed by another sample. Most compounds without a hit are left out; they make up all but 1.6% or so of the library.

SMILES	NCF1 inh	Tb hexokinase	BB579 growth dn	SDO1 yeast rescue	Yeast life ext	RBBP9 inhibitor
COc1ccc(C(C(=O)OC(C)CN(C)C)c2ccccc2)cc1 (stereo not drawn)	-1	1	-21	1.2	-3	2
O=C(CNC(=O)c1ccc(Cl)cc1)OCC(=O)N1CCCC1	2	13	/	/	/	-10
O=S(=O)(c1ccc(-c2nnc(SCc3ccccc3)o2)cc1)N1CCCC1	42*	2	-85	-1	5	-2
Cc1ccc(Cn2ccc(NC(=O)c3cc(C4CC4)on3)n2)cc1	-5	1	/	/	/	0
Cc1c(Cl)cccc1NC(=S)N/N=C/c1ccccc1Cl	-7	-27	/	/	/	-4
CSc1cccc(NC(=O)CCc2ccccc2)c1	-6	1	/	/	/	-8
Cc1ccc(N2C(=O)C3CCC(C)(C2=O)C3(C)C)cc1 (stereo not drawn)	-3	-6	/	/	/	-5
COc1ccc(-c2nc(NC(=O)C3=NN(c4cccc(C)c4)C(=O)CC3)sc2C)cc1	-33	-11	/	/	/	-3
CC(c1ccccc1)N1CCn2c(nc3cc(NC(=O)c4cccs4)ccc32)C1 (stereo not drawn)	-12	-3	-40	-2.3	55*	-3
CC1(OC(=O)C2CCCC2)C(=O)C=C2C=C(c3ccsc3)N(CCCCO)C=C2C1=O (stereo not drawn)	30*	-37	/	/	/	/
c1ccc(N(c2ccccc2)c2nc(-n3ccnc3)nc(-n3ccnc3)n2)cc1	7	36	92*	-2.8	-12	-2
CCC(=NCCc1c(C)[nH]c2ccc(C)cc12)C1=C(O)CC(c2ccccc2)CC1=O (stereo not drawn)	-17	-10	-12	-0.19	50*	-1
CCC(C)NC(=O)CS(=O)Cc1nc(-c2ccccc2C)oc1C (stereo not drawn)	-1	-1	47*	0	0	-8
Cc1ccc(-c2cc(-c3ccccc3C)[nH]n2)c(O)c1	-13	16	100*	-2.5	/	-18
CCCCOc1cccc(C2(C(=O)O)CCCC2)c1	-14	31	-7	-0.82	28*	3
CCOC(=O)c1cnn(-c2ccccc2)c1NC(=O)CN1CCCCC1	-1	-8	/	/	/	-1
Cc1nn(C(=O)c2c(-c3ccccc3)noc2C)c(C)c1N=Nc1cc(C(F)(F)F)cc(C(F)(F)F)c1	-11	-10	/	/	/	-9
CN1C(=O)C(O)(CC(=O)c2ccccc2O)c2cc(Br)ccc21 (stereo not drawn)	-16	-4	54*	0.48	-10	-6
COc1ccc(C(=O)/C=C/C(=O)N(CC(=O)NC2CCCCC2)Cc2ccc(F)cc2)c(O)c1	33*	6	/	/	/	2
CC(C)(C)C1=CC(=O)C(=O)C(C(C)(C)C)=C1	7	1	-44	-1.1	40*	-9
O=C(C1CCCO1)N1CCN(C(=S)Nc2ccc(F)cc2)CC1 (stereo not drawn)	0	14	9	0.68	2	0
C/C(=N\N=C(N)N)c1ccc(Cl)c(Cl)c1	-9	-2	/	/	/	-5
CN(C)CCNC(C(=O)Nc1cccc(C(F)(F)F)c1)c1ccccc1 (stereo not drawn)	-5	-3	/	/	/	-3
CC(=O)NCCc1c[nH]c2ccc(OCC(O)CNC(C)(C)C)cc12 (stereo not drawn)	3	-7	/	/	/	-2
Cc1ccc(-c2nn(C)c(=O)c3ccccc23)cc1CNC(=O)Cn1nc(-c2ccccc2)c2ccccc2c1=O	41*	-6	-22	0.54	-21	-2
SMILES	NCF1 inh	Tb hexokinase	BB579 growth dn	SDO1 yeast rescue	Yeast life ext	RBBP9 inhibitor
CC(=O)N1CCc2cc(Br)cc(S(=O)(=O)CCC(=O)N3CCN(c4ccccn4)CC3)c21	10	-4	/	/	/	-6
Cc1ccc(N=Cc2c(O)ccc3ccccc23)cc1F	-14	-3	5	-0.41	36*	7
N#CC12COC3(CCCCC3C1(C#N)C#N)OC2=N (stereo not drawn)	5	-9	/	/	/	-5
Cc1nnsc1C(=O)N1CCN(c2cc(C(F)(F)F)ccn2)CC1	-8	-7	/	/	/	-9
O=C(NC1CCCCC1)Sc1ccc(Cl)cc1	-7	-1	52*	-0.96	-19	-3
O=C(N/N=C/c1ccncc1)c1cccc(S(=O)(=O)Nc2ccc(Cl)cc2)c1	17	-22	/	/	/	10
O=C(NNS(=O)(=O)c1ccccc1[N+](=O)[O-])c1ccc(O)cc1	42*	-8	-28	0.5	-3	4
COc1ccc(/C=N/NC(=O)CN(C2=NS(=O)(=O)c3ccccc32)c2ccccc2)cc1	31*	1	-49	0.35	8	-6
CN(C)c1ccc(NS(=O)(=O)c2ccc(Cl)cc2)cc1	-1	3	-27	0.03	0	-9
CCN(CC)CCOc1ccc(/C(=C(/Cl)c2ccccc2)c2ccccc2)cc1	51*	1	/	/	/	-1
N=c1c2c(-c3ccccc3)c(-c3ccccc3)n(Cc3ccco3)c2ncn1CCCn1ccnc1	6	8	-14	-0.87	43*	-2
COn1c(SC(C)C)nc2ccccc2c1=O	-7	1	-32	-0.56	-27	-8
CCCCCCCN1N=C(C)C(C(=O)c2ccccc2)C1=O (stereo not drawn)	-10	-10	26	0.68	-27	1
COc1ccc(NC(=O)Cc2ccccc2)cn1	-6	1	/	/	/	-1
Cn1nc(N)c2c(-c3ccc(Cl)cc3)c(C#N)c(N)nc21	62*	-22	-10	3.3	-6	-2
OCC1(CO)COC2(CCCC2)N1	62*!	-4	-87	0.83	-3	-7
COc1ccccc1-c1noc(-c2ccccc2C(=O)NCc2ccco2)n1	-4	6	/	/	/	-12
NC(=O)NCc1ccc(Cl)cc1	-3	0	1	0.39	59*	-10
CCOC(=O)c1sc(NC(=O)CN(CC)CC)c(C(=O)OCC)c1C	-2	-23	-3	-0.14	28*	12
Cc1cc(O)c(/C=N/Nc2ccccc2)c(=O)o1	2	-22	87*	-0.93	-16	-4
COc1ccc(NC(=O)CN2CCCCC2)cc1	-5	3	4	0.66	-16	3
COc1cc(CNCCN2CCOCC2)ccc1OCc1ccc(Cl)cc1Cl	-12	6	3	1.1	-20	-2
Cc1cc(O)c(C=Nc2cccc(Cl)c2)c(=O)o1	8	-3	-12	1.4	-11	-6
